Assay results: ChEMBL document CHEMBL1123180, “Improved glucose tolerance in rats treated with oxazolidinediones” (1986)
The source made the active and inactive calls. No cut-off for these calls is given here.

Test system: Rattus norvegicus
Experiment: Ability to lower blood sugar level at the dose of 25 mg/kg in fasted rats, by using glucose tolerance test(GTT)

Question: How did the Blood sugar lowering turn out when `COc1cccc([N+](=O)[O-])c1C1OC(=O)NC1=O` (stereo not given) was run?
Answer: The Blood sugar lowering was 10%.

Test system: Rattus norvegicus
Experiment: Compound was tested for the ability to lower blood sugar level at the dose of 0.63 mg/kg in fasted rats, by using glucose tolerance test(GTT)
Format: functional
Summary of the method: (§1)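 Male albino rats, groups of five or six, fasted 18–24 h. Glucose 1 g/kg given ip; test drug (0.1 to 100 mg/kg) or water (controls) given orally. Tail-vein blood sampled over 0–3 h; glucose (mg/100 mL) measured by Autoanalyser ferricyanide method. Value is percent lowering of blood glucose vs controls at 0.5 h; a lowering of ≥9% is needed for P = 0.05.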

Question: For `COc1cccc(Cl)c1C1OC(=O)NC1=O` (stereo not given), which Blood sugar lowering is on record?
Answer: Its Blood sugar lowering is 11%.

Test system: Rattus norvegicus
Experiment: Compound was tested for the ability to lower blood sugar level at the dose of 1 mg/kg in fasted rats, by using glucose tolerance test(GTT)
Format: functional
Summary of the method: as §1

Question: For `COc1cccc(F)c1C1OC(=O)NC1=O` (stereo not given), which Blood sugar lowering is on record?
Answer: The Blood sugar lowering was 11%.

Question: `COc1ccc(Cl)cc1C1OC(=O)NC1=O` (stereo not given) was tested. Which Blood sugar lowering did it give?
Answer: The Blood sugar lowering was 12%.

Test system: Rattus norvegicus
Experiment: Compound was tested for the ability to lower blood sugar level at the dose of 25 mg/kg in fasted rats, by using glucose tolerance test(GTT); NA=Inactive
Format: functional, organism-based
Design: dose 25 mg/kg
Summary of the method: as §1

Question: `O=C1NC(=O)C(c2ccccc2)S1` (stereo not given) was tested. Which Blood sugar lowering did it give?
Answer: Its Blood sugar lowering is “inactive”.

Test system: Rattus norvegicus
Experiment: Compound was tested for the ability to lower blood sugar level at the dose of 100 mg/kg in fasted rats, by using glucose tolerance test(GTT); NA=Inactive
Format: functional, organism-based
Design: dose 100 mg/kg
Summary of the method: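 Male albino rats (groups of five or six) fasted 18–24 h, given glucose 1 g/kg ip plus oral drug (range 0.1–100 mg/kg) or water for controls. Tail-vein blood glucose sampled over 0–3 h, read by ferricyanide autoanalyser method. Value is percent blood glucose lowering vs controls at 0.5 h; ≥9% lowering needed for significance at P = 0.05.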

Question: With `NC1=NC(=O)C(c2ccccc2)O1` (stereo not given) as the compound, how does the Blood sugar lowering read?
Answer: The Blood sugar lowering was “inactive”.

Test system: Rattus norvegicus
Experiment: Ability to lower blood sugar level at the dose of 10 mg/kg in fasted rats, by using glucose tolerance test(GTT)
Format: functional
Summary of the method: as §1

Question: For `COc1ccc(C)cc1C1OC(=O)NC1=O` (stereo not given), which Blood sugar lowering is on record?
Answer: Its Blood sugar lowering is 21%.

Question: With `Cc1ccccc1C1OC(=O)NC1=O` (stereo not given) as the compound, how does the Blood sugar lowering read?
Answer: Its Blood sugar lowering is 14%.

Question: Which Blood sugar lowering does the source give for `O=C1NC(=O)C(c2cccc(C(F)(F)F)c2)O1` (stereo not given) here?
Answer: The Blood sugar lowering was 17%.

Question: With `COc1cccc(OC)c1C1OC(=O)NC1=O` (stereo not given) as the compound, how does the Blood sugar lowering read?
Answer: The Blood sugar lowering was 12%.

Question: `COc1c(C)cc(Cl)cc1C1OC(=O)NC1=O` (stereo not given) was tested. Which Blood sugar lowering did it give?
Answer: The Blood sugar lowering was 17%.

Question: For `O=C1NC(=O)C(c2c(F)cccc2Cl)O1` (stereo not given), which Blood sugar lowering is on record?
Answer: Its Blood sugar lowering is 12%.

Question: Which Blood sugar lowering does the source give for `COc1cccc(C)c1C1OC(=O)NC1=O` (stereo not given) here?
Answer: The Blood sugar lowering was 10%.

Question: With `O=C1NC(=O)C(c2ccccc2Cl)O1` (stereo not given) as the compound, how does the Blood sugar lowering read?
Answer: The Blood sugar lowering was 11%.

Question: For `O=C1NC(=O)C(c2cccc(F)c2)O1` (stereo not given), which Blood sugar lowering is on record?
Answer: Its Blood sugar lowering is 10%.

Question: With `COc1c(F)cc(C)cc1C1OC(=O)NC1=O` (stereo not given) as the compound, how does the Blood sugar lowering read?
Answer: Its Blood sugar lowering is 17%.

Question: With `COc1c(Cl)cc(F)cc1C1OC(=O)NC1=O` (stereo not given) as the compound, how does the Blood sugar lowering read?
Answer: Its Blood sugar lowering is 15%.

Question: With `Cc1cccc(C)c1C1OC(=O)NC1=O` (stereo not given) as the compound, how does the Blood sugar lowering read?
Answer: The Blood sugar lowering was 13%.

Question: Which Blood sugar lowering does the source give for `O=C1NC(=O)C(c2ccccc2)O1` (stereo not given) [PEMOLINE DIONE] here?
Answer: Its Blood sugar lowering is 13%.

Question: With `O=C1NC(=O)C(c2ccccc2C(F)(F)F)O1` (stereo not given) as the compound, how does the Blood sugar lowering read?
Answer: The Blood sugar lowering was 11%.

Question: `COc1ccc(Cl)c(C)c1C1OC(=O)NC1=O` (stereo not given) was tested. Which Blood sugar lowering did it give?
Answer: Its Blood sugar lowering is 12%.

Test system: Rattus norvegicus
Experiment: Ability to lower blood sugar level at the dose of 5 mg/kg in fasted rats, by using glucose tolerance test(GTT)
Format: functional
Summary of the method: as §1

Question: With `CC(=O)Nc1ccccc1C1OC(=O)NC1=O` (stereo not given) as the compound, how does the Blood sugar lowering read?
Answer: Its Blood sugar lowering is 14%.

Question: `CCOc1ccc(Cl)cc1C1OC(=O)NC1=O` (stereo not given) was tested. Which Blood sugar lowering did it give?
Answer: The Blood sugar lowering was 11%.

Question: `CCOc1cccc(F)c1C1OC(=O)NC1=O` (stereo not given) was tested. Which Blood sugar lowering did it give?
Answer: The Blood sugar lowering was 9%.

Question: Which Blood sugar lowering does the source give for `COc1ccc(Br)cc1C1OC(=O)NC1=O` (stereo not given) here?
Answer: Its Blood sugar lowering is 22%.

Question: Which Blood sugar lowering does the source give for `O=C1NC(=O)C(c2ccccc2F)O1` (stereo not given) here?
Answer: The Blood sugar lowering was 10%.

Question: For `CCOc1ccccc1C1OC(=O)NC1=O` (stereo not given), which Blood sugar lowering is on record?
Answer: The Blood sugar lowering was 15%.

Question: How did the Blood sugar lowering turn out when `CCOc1ccc(F)cc1C1OC(=O)NC1=O` (stereo not given) was run?
Answer: Its Blood sugar lowering is 9%.

Question: With `COc1ccccc1C1OC(=O)NC1=O` (stereo not given) as the compound, how does the Blood sugar lowering read?
Answer: Its Blood sugar lowering is 14%.

Test system: Rattus norvegicus
Experiment: Ability to lower blood sugar level at the dose of 10 mg/kg in fasted rats, by using glucose tolerance test(GTT); NA=Inactive
Format: functional, organism-based
Design: dose 10 mg/kg
Summary of the method: as §1

Question: How did the Blood sugar lowering turn out when `O=C1NC(=O)C(c2c(Cl)cccc2OCC2CC2)O1` (stereo not given) was run?
Answer: Its Blood sugar lowering is “inactive”.

Question: How did the Blood sugar lowering turn out when `COc1cc(C2OC(=O)NC2=O)c(C)cc1F` (stereo not given) was run?
Answer: The Blood sugar lowering was “inactive”.

Question: How did the Blood sugar lowering turn out when `COc1cc(C2OC(=O)NC2=O)c(Cl)cc1C` (stereo not given) was run?
Answer: The Blood sugar lowering was “inactive”.

Question: How did the Blood sugar lowering turn out when `O=C1NC(=O)C(c2ccc(F)cc2C(F)(F)F)O1` (stereo not given) was run?
Answer: Its Blood sugar lowering is “inactive”.

Question: `COc1cc(C)c(Cl)cc1C1OC(=O)NC1=O` (stereo not given) was tested. Which Blood sugar lowering did it give?
Answer: The Blood sugar lowering was “inactive”.

Question: Which Blood sugar lowering does the source give for `O=C1NC(=O)C(c2c(Cl)cccc2-n2cccc2)O1` (stereo not given) here?
Answer: The Blood sugar lowering was “inactive”.

Question: How did the Blood sugar lowering turn out when `COc1ccc(OC)c(C2OC(=O)NC2=O)c1` (stereo not given) was run?
Answer: Its Blood sugar lowering is “inactive”.

Question: Which Blood sugar lowering does the source give for `COc1ccc(C(C)C)cc1C1OC(=O)NC1=O` (stereo not given) here?
Answer: Its Blood sugar lowering is “inactive”.

Question: How did the Blood sugar lowering turn out when `COc1cccc(C2OC(=O)NC2=O)c1` (stereo not given) was run?
Answer: The Blood sugar lowering was “inactive”.

Question: `COc1ccc(S(=O)(=O)N(C)C)cc1C1OC(=O)NC1=O` (stereo not given) was tested. Which Blood sugar lowering did it give?
Answer: Its Blood sugar lowering is “inactive”.

Test system: Rattus norvegicus
Experiment: Compound was tested for the ability to lower blood sugar level at the dose of 10 mg/kg in fasted rats, by using glucose tolerance test(GTT); NA=Inactive
Format: functional, organism-based
Design: dose 10 mg/kg
Summary of the method: as §1

Question: For `COc1ccc(S(N)(=O)=O)cc1C1OC(=O)NC1=O` (stereo not given), which Blood sugar lowering is on record?
Answer: Its Blood sugar lowering is “inactive”.

Question: How did the Blood sugar lowering turn out when `C/C=C/Oc1cccc(Cl)c1C1OC(=O)NC1=O` (stereo not given) was run?
Answer: Its Blood sugar lowering is “inactive”.

Test system: Rattus norvegicus
Experiment: Ability to lower blood sugar level at the dose of 25 mg/kg in fasted rats, by using glucose tolerance test(GTT); NA=Inactive
Format: functional, organism-based
Design: dose 25 mg/kg
Summary of the method: as §1

Question: For `COc1ccc(S(=O)(=O)NC(=O)NC2CCCCC2)cc1C1OC(=O)NC1=O` (stereo not given), which Blood sugar lowering is on record?
Answer: The Blood sugar lowering was “inactive”.

Question: For `COc1cccc(N)c1C1OC(=O)NC1=O` (stereo not given), which Blood sugar lowering is on record?
Answer: Its Blood sugar lowering is “inactive”.

Question: `CS(=O)(=O)Nc1ccccc1C1OC(=O)NC1=O` (stereo not given) was tested. Which Blood sugar lowering did it give?
Answer: The Blood sugar lowering was “inactive”.

Question: With `COc1cccc(NC(C)=O)c1C1OC(=O)NC1=O` (stereo not given) as the compound, how does the Blood sugar lowering read?
Answer: The Blood sugar lowering was “inactive”.

Question: With `O=C1NC(=O)C(c2ccccc2NS(=O)(=O)c2ccccc2)O1` (stereo not given) as the compound, how does the Blood sugar lowering read?
Answer: The Blood sugar lowering was “inactive”.

Test system: Rattus norvegicus
Experiment: Ability to lower blood sugar level at the dose of 100 mg/kg in fasted rats, by using glucose tolerance test(GTT)
Format: functional
Summary of the method: as §1

Question: Which Blood sugar lowering does the source give for `O=C1NC(=O)C(c2ccccc2)O1` (stereo not given) [PEMOLINE DIONE] here?
Answer: The Blood sugar lowering was 35%.

Test system: Rattus norvegicus
Experiment: Compound was tested for the ability to lower blood sugar level at the dose of 100 mg/kg in fasted rats, by using glucose tolerance test(GTT)
Format: functional
Summary of the method: as §1

Question: For `O=C1NC(=O)C(c2ccccc2)S1` (stereo not given), which Blood sugar lowering is on record?
Answer: Its Blood sugar lowering is 34%.

Test system: Rattus norvegicus
Experiment: Ability to lower blood sugar level at the dose of 2.5 mg/kg in fasted rats, by using glucose tolerance test(GTT)
Format: functional
Summary of the method: as §1

Question: For `COc1ccc(C)cc1C1OC(=O)NC1=O` (stereo not given), which Blood sugar lowering is on record?
Answer: The Blood sugar lowering was 10%.

Test system: Rattus norvegicus
Experiment: Compound was tested for the ability to lower blood sugar level at the dose of 25 mg/kg in rats, by using glucose tolerance test(GTT)
Format: functional
Summary of the method: as §1

Question: For `O=C1NC(=O)C(c2ccccc2)O1` (stereo not given) [PEMOLINE DIONE], which Blood sugar lowering is on record?
Answer: Its Blood sugar lowering is 26%.
